According to ChEMBL document CHEMBL3407481, “Pyridine C-region analogs of 2-(3-fluoro-4-methylsulfonylaminophenyl)propanamides as potent TRPV1 antagonists” (Eur J Med Chem, 2015):

Legend:
[1] = target: T1, Transient receptor potential cation channel subfamily V member 1 (Homo sapiens, UniProt Q8NER1); assay: Antagonist activity at human TRPV1 expressed in CHO cells assessed as inhibition of capsaicin-induced activity by FLIPR assay; type: cell-based
[2] = target: T1, Transient receptor potential cation channel subfamily V member 1; assay: Antagonist activity at human TRPV1 expressed in CHO cells assessed as inhibition of N-arachidonoyl dopamine-induced activity by FLIPR assay; type: cell-based
Mus musculus [3] = assay: Inhibition in capsaicin-induced hypothermia in mouse at 0.1 mg/kg, po 15 min before capsaicin challenge measured 30 mins post capsaicin treatment; type: functional
Mus musculus [4] = assay: Inhibition in capsaicin-induced hypothermia in mouse at 0.3 mg/kg, po 15 min before capsaicin challenge measured 30 mins post capsaicin treatment; type: functional
[5] = target: T1, Transient receptor potential cation channel subfamily V member 1; assay: Antagonist activity at human TRPV1 expressed in CHO cells assessed as inhibition of heat at 45 degC-induced activity by FLIPR assay; type: cell-based
Mus musculus [6] = assay: Analgesic activity in mouse assessed as inhibition of formalin-induced response at 1 mg/kg, po; type: functional
Summary of the method: (§1)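 Formalin test in mice after oral dosing. Values are tabulated as MPE and described as % inhibition of the nociceptive response.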

Mus musculus [7] = assay: Inhibition in capsaicin-induced hypothermia in mouse compound dosed orally before capsaicin challenge measured 30 mins post capsaicin treatment; type: functional, organism-based
Mus musculus [8] = assay: Inhibition in capsaicin-induced hypothermia in mouse at 10 mg/kg, po 15 min before capsaicin challenge measured 30 mins post capsaicin treatment; type: functional
Mus musculus [9] = assay: Analgesic activity in mouse assessed as inhibition of formalin-induced response at 0.3 mg/kg, po; type: functional; summary of the method: as §1
Mus musculus [10] = assay: Inhibition in capsaicin-induced hypothermia in mouse at 1 mg/kg, po 15 min before capsaicin challenge measured 30 mins post capsaicin treatment; type: functional
Mus musculus [11] = assay: Analgesic activity in mouse assessed as inhibition of formalin-induced response at 0.1 mg/kg, po; type: functional; summary of the method: as §1
[12] = target: T1, Transient receptor potential cation channel subfamily V member 1; assay: Antagonist activity at human TRPV1 expressed in CHO cells assessed as inhibition of pH-induced activity by FLIPR assay; type: cell-based

T1 sequence (Q8NER1 whole entry): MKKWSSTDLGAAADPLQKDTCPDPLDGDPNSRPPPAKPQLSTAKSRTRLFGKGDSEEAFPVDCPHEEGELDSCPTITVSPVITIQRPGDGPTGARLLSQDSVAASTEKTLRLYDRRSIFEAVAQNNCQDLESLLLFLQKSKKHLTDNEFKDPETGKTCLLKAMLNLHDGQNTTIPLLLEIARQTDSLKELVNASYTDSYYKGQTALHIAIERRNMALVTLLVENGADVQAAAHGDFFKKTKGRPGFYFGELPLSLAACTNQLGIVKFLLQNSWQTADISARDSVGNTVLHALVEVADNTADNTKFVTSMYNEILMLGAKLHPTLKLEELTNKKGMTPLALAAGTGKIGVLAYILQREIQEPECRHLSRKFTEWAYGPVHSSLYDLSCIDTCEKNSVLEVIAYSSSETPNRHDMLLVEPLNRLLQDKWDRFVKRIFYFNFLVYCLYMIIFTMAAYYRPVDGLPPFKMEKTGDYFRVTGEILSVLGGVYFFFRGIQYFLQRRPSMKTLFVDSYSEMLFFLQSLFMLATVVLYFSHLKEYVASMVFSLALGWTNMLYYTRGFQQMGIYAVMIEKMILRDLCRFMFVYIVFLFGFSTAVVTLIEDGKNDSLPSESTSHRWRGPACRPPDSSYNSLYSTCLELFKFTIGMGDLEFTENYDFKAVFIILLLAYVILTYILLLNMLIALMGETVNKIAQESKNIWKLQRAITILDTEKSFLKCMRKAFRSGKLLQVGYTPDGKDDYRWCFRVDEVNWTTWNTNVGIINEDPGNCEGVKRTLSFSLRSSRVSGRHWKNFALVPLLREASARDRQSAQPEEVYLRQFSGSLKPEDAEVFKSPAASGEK

CC(C(=O)NCc1ccc(C(F)(F)Cl)nc1N1CCCCCC1)c1ccc(NS(C)(=O)=O)c(F)c1 (stereo not drawn)
Ki ([1]; read-out: Ki): 0.5 nM

CC(C(=O)NCc1ccc(C(F)(F)Cl)nc1SC1CCCCC1)c1ccc(NS(C)(=O)=O)c(F)c1 (stereo not drawn)
Ki ([1]; read-out: Ki): 3 nM

CC(C(=O)NCc1ccc(C(F)(F)Cl)nc1N1CCCCC1)c1ccc(NS(C)(=O)=O)c(F)c1 (stereo not drawn)
Ki ([1]; read-out: Ki): 1.3 nM

CC(C(=O)NCc1ncc(C(F)(F)F)cc1N1CCCCC1)c1ccc(NS(C)(=O)=O)c(F)c1 (stereo not drawn)
Ki ([1]; read-out: Ki): 28.6 nM

CC(C(=O)NCc1ccc(C(F)(F)Cl)nc1OC1CCCC1)c1ccc(NS(C)(=O)=O)c(F)c1 (stereo not drawn)
Ki [2]: 0.04 nM
inhibition in vivo at 0.1 mg/kg (Mus musculus [3]): 23%
inhibition in vivo at 0.3 mg/kg (Mus musculus [4]): 41%
IC50 [5]: 19.3 nM
MPE (Mus musculus [6]): 15%
inhibition (Mus musculus [7]): Dose-dependent effect
inhibition in vivo at 10 mg/kg (Mus musculus [8]): 92%
MPE (Mus musculus [9]): 29%
inhibition in vivo at 1 mg/kg (Mus musculus [10]): 60%

CC1CCN(c2nc(C3CC3)ccc2CNC(=O)C(C)c2ccc(NS(C)(=O)=O)c(F)c2)CC1 (stereo not drawn)
Ki ([1]; read-out: Ki): 0.9 nM

CCCCCCOc1nc(C(F)(F)F)cc(C)c1CNC(=O)C(C)c1ccc(NS(C)(=O)=O)c(F)c1 (stereo not drawn)
Ki ([1]; read-out: Ki): 100 nM

CC(C(=O)NCc1ncc(C(F)(F)F)cc1N1CCCC1)c1ccc(NS(C)(=O)=O)c(F)c1 (stereo not drawn)
Ki ([1]; cho): Not Active

CCCCOc1nc(C(F)(F)Cl)ccc1CNC(=O)C(C)c1ccc(NS(C)(=O)=O)c(F)c1 (stereo not drawn)
Ki [2]: 0.02 nM
inhibition in vivo at 0.3 mg/kg (Mus musculus [4]): 43%
IC50 [5]: 7 nM
MPE (Mus musculus [11]): 56%
Ki ([1]; read-out: Ki): 0.3 nM
MPE (Mus musculus [9]): 73%
IC50 [12]: 8.3 nM

CC1CC(C)CN(c2nc(C(F)(F)Cl)ccc2CNC(=O)C(C)c2ccc(NS(C)(=O)=O)c(F)c2)C1 (mixture of isomers)
Ki ([1]; read-out: Ki): 1 nM

CC1CCN(c2nc(C(F)(F)F)ccc2CNC(=O)C(C)c2ccc(NS(C)(=O)=O)c(F)c2)CC1 (stereo not drawn)
Ki [2]: 0.02 nM
IC50 [12]: 15.8 nM

CC1CCN(c2nc(-c3ccc(F)cc3)ccc2CNC(=O)C(C)c2ccc(NS(C)(=O)=O)c(F)c2)CC1 (stereo not drawn)
Ki ([1]; read-out: Ki): 59 nM

CC(C(=O)NCc1ccc(C2CC2)nc1N1CCCCC1)c1ccc(NS(C)(=O)=O)c(F)c1 (stereo not drawn)
Ki ([1]; read-out: Ki): 1.1 nM
